Measurements collected from several papers.
Lines come from different studies, so protocols differ.
Target: Serine/threonine-protein kinase 25 (STK25, Homo sapiens, UniProt O00506)

C[C@@H]1CCN(c2nccc(-c3cnn4ncccc34)n2)C1 — remaining binding (binding; 1 µM): 100%
CCS(=O)(=O)c1cc2cc(C[C@@](O)(CC(C)(C)c3ccc(F)cc3C(N)=O)C(F)(F)F)[nH]c2cn1 — remaining binding (cell-free assay, competition with immobilised ligand; 1 µM): 87%
C=CC(=O)N1CCC(C(=O)NCC(=O)N2CCN(c3nc(-c4cnc(N)nc4C(F)F)nc(N4CCOCC4)n3)CC2)CC1 — remaining binding (binding, competition with immobilised ligand; 1 µM): 96%
O=C(c1ccc(Nc2ncc(Cl)c(-c3cc4ccccc4s3)n2)cc1)N1CCC(N2CCCC2)CC1 — remaining binding (binding, competition with immobilised ligand; 1 µM): 32%
c1cnn2ncc(-c3ccnc(N4CCC45COC5)n3)c2c1 — remaining binding (binding; 1 µM): 100%
N#CC1(c2ccccn2)CCN(Cc2cc(C(=O)N3CCCC3)c(=O)n3ccccc23)CC1 — remaining binding (cell-free assay, competition with immobilised ligand; 1 µM): 97%
CCN1CCN(Cc2ccc(C(=O)Nc3ccc(C)c(Oc4ccc5c(c4)CC(=O)N5)c3)cc2C(F)(F)F)CC1 — remaining binding (binding, competition with immobilised ligand; 1 µM): 100%
CNC(=O)[C@@H]1CC[C@@H](n2c(-c3ccc4cnccc4c3)nc3ccc(C(=O)NCc4cccc(C(N)=O)c4)cc32)C1 — remaining binding (binding, competition with immobilised ligand; 1 µM): 100%
F[C@@H]1CCN(c2nccc(-c3cnn4ncccc34)n2)C1 — remaining binding (binding; 1 µM): 100%
COc1cnc(Nc2cccc(S(N)(=O)=O)c2)nc1N1CCN(c2ccccc2)CC1 — remaining binding (binding, competition with immobilised ligand; 1 µM): 100%
O=C(NCCCC1CCCCC1)c1ccc(CNC(=O)c2cnn(-c3ccccc3)c2C(F)(F)F)cc1 — remaining binding (cell-free assay, competition with immobilised ligand; 0.1 µM): 81%
O=C(NCCCN1CCOCC1)c1ccc(Nc2ncc(Cl)c(-c3ccc(Cl)s3)n2)cc1 — remaining binding (binding, competition with immobilised ligand; 1 µM): 89%
O=C(NCC1CCOCC1)c1n[nH]cc1NC(=O)c1c(F)cccc1F — remaining binding (binding, competition with immobilised ligand; 1 µM): 95%
CNC(=O)Nc1ccc2c(c1)CC[C@@]21OC(=O)N(CC(=O)N(Cc2ccc(F)cc2)[C@@H](C)C(F)(F)F)C1=O — remaining binding (cell-free assay, competition with immobilised ligand; 1 µM): 99%
N[C@H]1CCN(c2nccc(-c3cnn4ncccc34)n2)C1 — remaining binding (binding; 1 µM): 100%
CCC(=O)N[C@H]1CC[C@@H](C(=O)N(C)c2ccc(-c3nc4ccccc4o3)cc2)C1 — remaining binding (cell-free assay, competition with immobilised ligand; 1 µM): 100%
C[C@@H](c1ccc(-n2cnc3c(N)ncnc32)cc1)N1CCc2nn(C)c(Cc3ccccc3)c2C1=O — remaining binding (binding, competition with immobilised ligand; 0.1 µM): 86%
CN(C)c1nccc(-c2cnc3ncccn23)n1 — remaining binding (binding; 1 µM): 100%
CC1=C(C#N)[C@@H](c2ccc3[nH]nc(C)c3c2)C(C#N)=C(c2ccc(Cl)cc2)N1 — remaining binding (cell-free assay, competition with immobilised ligand; 1 µM): 100%
Cc1cnn2ncc(-c3ccnc(N(C)C)n3)c2c1 — remaining binding (binding; 1 µM): 100%
O=C(c1ccc(Nc2nccc(-c3cc4ccccc4s3)n2)cc1)N1CCC(N2CCCC2)CC1 — remaining binding (binding, competition with immobilised ligand; 1 µM): 22%
